Experimental data: ChEMBL document CHEMBL4130626, “α-Arylidene Diacylglycerol-Lactones (DAG-Lactones) as Selective Ras Guanine-Releasing Protein 3 (RasGRP3) Ligands” (J Med Chem, 2018)

Legend:
[1] = species on record: Homo sapiens; experiment: Selectivity ratio of Ki for GST-tagged PKCalpha C1 domain to Ki for human RasGRP3 overexpressed in HEK-293 cells
[2] = molecular target: T1, Ras guanyl-releasing protein 3 (Homo sapiens, UniProt Q8IV61); experiment: Displacement of [3H]PDBu from full length MBP-tagged human RasGRP3 expressed in Escherichia coli BL21 (DE3) after 5 mins by scintillation counting
T1 sequence (Q8IV61 whole entry): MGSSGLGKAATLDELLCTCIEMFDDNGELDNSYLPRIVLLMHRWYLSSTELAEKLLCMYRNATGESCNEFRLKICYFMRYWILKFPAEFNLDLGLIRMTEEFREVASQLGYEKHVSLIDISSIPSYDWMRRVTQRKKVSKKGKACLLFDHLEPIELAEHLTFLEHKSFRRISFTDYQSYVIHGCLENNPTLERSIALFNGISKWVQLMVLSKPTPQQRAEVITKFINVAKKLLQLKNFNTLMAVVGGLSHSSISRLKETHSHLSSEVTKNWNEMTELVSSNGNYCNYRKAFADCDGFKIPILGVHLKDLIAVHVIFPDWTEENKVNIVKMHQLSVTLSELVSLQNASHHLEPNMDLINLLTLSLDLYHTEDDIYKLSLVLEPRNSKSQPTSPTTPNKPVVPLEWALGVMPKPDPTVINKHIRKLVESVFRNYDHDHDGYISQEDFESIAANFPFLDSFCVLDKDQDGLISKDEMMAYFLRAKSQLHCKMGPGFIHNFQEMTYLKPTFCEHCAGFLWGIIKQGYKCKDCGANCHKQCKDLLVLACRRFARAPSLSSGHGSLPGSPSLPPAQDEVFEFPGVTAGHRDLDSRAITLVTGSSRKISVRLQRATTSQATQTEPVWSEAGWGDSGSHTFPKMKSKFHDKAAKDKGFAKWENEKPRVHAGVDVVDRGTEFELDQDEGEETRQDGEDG
Summary of the method: (§1)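 Competition of [3H]PDBu binding by polyethylene glycol precipitation, with 100 µg/ml phosphatidylserine and ≤0.003% Triton X-100, 5 min at 37 °C. Proteins: full-length purified human PKCα, PKCε; full-length RasGRP1; MBP-RasGRP3 from E. coli BL21(DE3) induced with 0.3 mM IPTG 6 h at room temperature. Ki mean ± SEM of ≥2 experiments, triplicate points.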

[3] = molecular target: Protein kinase C alpha type (Homo sapiens, UniProt P17252); experiment: Displacement of [3H]PDBu from full length recombinant human PKCalpha expressed in baculovirus expression system after 5 mins by scintillation counting; summary of the method: as §1
[4] = molecular target: T2, Protein kinase C epsilon type (Homo sapiens, UniProt Q02156); experiment: Displacement of [3H]PDBu from full length recombinant human PKCepsilon expressed in baculovirus expression system after 5 mins by scintillation counting; summary of the method: as §1
T2 sequence (Q02156 whole entry): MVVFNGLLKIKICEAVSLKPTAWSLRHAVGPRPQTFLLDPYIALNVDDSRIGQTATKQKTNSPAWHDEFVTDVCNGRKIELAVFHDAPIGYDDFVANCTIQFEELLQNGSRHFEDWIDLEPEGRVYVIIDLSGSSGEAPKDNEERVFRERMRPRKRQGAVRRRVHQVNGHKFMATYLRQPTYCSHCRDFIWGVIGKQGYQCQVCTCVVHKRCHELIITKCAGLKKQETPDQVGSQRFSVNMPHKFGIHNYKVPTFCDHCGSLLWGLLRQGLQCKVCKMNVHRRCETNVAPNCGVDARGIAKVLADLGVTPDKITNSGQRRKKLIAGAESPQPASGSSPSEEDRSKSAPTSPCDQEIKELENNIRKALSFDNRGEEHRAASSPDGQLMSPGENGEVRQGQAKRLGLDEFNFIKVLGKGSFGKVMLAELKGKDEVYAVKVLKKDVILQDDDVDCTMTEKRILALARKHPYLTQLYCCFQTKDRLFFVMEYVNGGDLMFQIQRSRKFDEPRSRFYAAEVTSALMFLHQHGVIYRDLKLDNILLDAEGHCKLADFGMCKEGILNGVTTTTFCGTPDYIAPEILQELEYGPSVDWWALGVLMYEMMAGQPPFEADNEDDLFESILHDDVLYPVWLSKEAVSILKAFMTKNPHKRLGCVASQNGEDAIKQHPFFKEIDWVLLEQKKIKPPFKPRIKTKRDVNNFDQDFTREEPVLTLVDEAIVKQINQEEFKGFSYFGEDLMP

Structure (SMILES)	Ratio Ki [1]	Ki [2]	Ki [3]	Ki [4]
COc1ccc(C(=O)OCC2(CO)C/C(=C\c3ccc([N+](=O)[O-])cc3)C(=O)O2)cc1 (stereo unspecified)	20	–	–	–
Cn1cc(/C=C2\CC(CO)(COC(=O)/C=C/c3ccccc3)OC2=O)c2ccccc21 (stereo unspecified)	–	25 nM	439 nM	672 nM
Cn1cc(/C=C2/CC(CO)(COC(=O)C(C)(C)C)OC2=O)c2cc(Cl)ccc21 (stereo unspecified)	–	4.32 nM	79.1 nM	104 nM
Cn1cc(/C=C/C(=O)OCC2(CO)C/C(=C\c3cn(C)c4ccccc34)C(=O)O2)c2ccccc21 (stereo unspecified)	–	15.7 nM	375 nM	780 nM
CCCCCCC(=O)OCC1(CO)C/C(=C\c2cn(C)c3ccccc23)C(=O)O1 (stereo unspecified)	–	5.3 nM	135 nM	122 nM
Cn1cc(/C=C2/CC(CO)(COC(=O)C(C)(C)C)OC2=O)c2cc([N+](=O)[O-])ccc21 (stereo unspecified)	–	1390 nM	> 30000 nM	> 30000 nM
COc1ccc(/C=C2\CC(CO)(COC(=O)c3ccc(OC)cc3)OC2=O)cc1 (stereo unspecified)	–	4.17 nM	84.7 nM	13.4 nM
CC(C)(C)C(=O)OCC1(CO)C/C(=C\c2ccccn2)C(=O)O1 (stereo unspecified)	–	192 nM	3640 nM	1120 nM
CN(C)c1ccc(/C=C2\CC(CO)(COC(=O)c3ccc(N(C)C)cc3)OC2=O)cc1 (stereo unspecified)	–	26.8 nM	252 nM	39.4 nM
COc1ccc(/C=C2\CC(CO)(COC(=O)c3ccc(N(C)C)cc3)OC2=O)cc1 (stereo unspecified)	–	7 nM	82.2 nM	18.3 nM
Cn1nc(/C=C2\CC(CO)(COC(=O)C(C)(C)C)OC2=O)c2ccccc21 (stereo unspecified)	–	7.22 nM	184 nM	131 nM
COc1ccc(C(=O)OCC2(CO)C/C(=C\c3ccccn3)C(=O)O2)cc1 (stereo unspecified)	–	89.7 nM	1190 nM	199 nM
COc1ccc(C(=O)OCC2(CO)C/C(=C\c3ccc(Cl)cc3)C(=O)O2)cc1 (stereo unspecified)	–	2.25 nM	27.6 nM	7.1 nM
CCCCn1cc(/C=C2\CC(CO)(COC(=O)C(C)(C)C)OC2=O)c2ccccc21 (stereo unspecified)	–	1.87 nM	25.6 nM	19.2 nM
O=C1OC(CO)(COC(=O)c2ccc(Cl)cc2)C/C1=C\c1ccc(Cl)cc1 (stereo unspecified)	–	2.69 nM	25.2 nM	6.51 nM
CN(C)c1ccc(C(=O)OCC2(CO)C/C(=C\c3cn(C)c4ccccc34)C(=O)O2)cc1 (stereo unspecified)	–	18.2 nM	186 nM	220 nM
CC(C)(C)C(=O)OCC1(CO)C/C(=C\c2coc3ccccc23)C(=O)O1 (stereo unspecified)	–	2.8 nM	114 nM	35.3 nM
CC(C)(C)C(=O)OCC1(CO)C/C(=C/c2csc3ccccc23)C(=O)O1 (stereo unspecified)	–	4.26 nM	37 nM	12.5 nM
Cn1cc(/C=C2\CC(CO)(COC(=O)C3CCC(C(C)(C)C)CC3)OC2=O)c2ccccc21 (stereo unspecified)	–	2.15 nM	31.3 nM	42 nM
COc1ccc(C(=O)OCC2(CO)C/C(=C\c3cn(C)c4ccccc34)C(=O)O2)cc1 (stereo unspecified)	–	26.5 nM	446 nM	380 nM
Cn1cc(/C=C2\CC(CO)(COC(=O)C(C)(C)C)OC2=O)c2cc([N+](=O)[O-])ccc21 (stereo unspecified)	–	3490 nM	> 30000 nM	> 30000 nM
